Measurements from different studies.
Compare with care: the assays were run in different laboratories.
PTGES: Prostaglandin E synthase (PTGES, Homo sapiens, UniProt O14684)
CHRM2: Muscarinic acetylcholine receptor M2 (CHRM2, Homo sapiens, UniProt P08172)

With `CCCCCc1cc(O)c2c(c1)OC(C)(C)c1ccc(C)cc1-2` the IC50 was over 10 µM (PTGES; enzyme activity; inhibitor).
`CC(C)C[C@H](NC(=O)CNC(=O)[C@H](C)NC(=O)c1ccc(S[C@@H]2O[C@H](CO)[C@H](O)[C@H](O)[C@H]2O)cc1)C(=O)N[C@@H](C)C(=O)N[C@H]1CCN(c2cc3c(cc2F)c(=O)c(C(=O)O)cn3C2CC2)C1` gave a Ki of 12 µM (PA-I galactophilic lectin (lecA, Pseudomonas aeruginosa, UniProt Q05097); ligand displacement; FP).
The IC50 of `CCCCCc1cc(O)c2c(c1)OC(C)(C)[C@@H]1CCC(C)=C[C@@H]21` is reported as over 10 µM (PTGES; enzyme activity; inhibitor).
`CC(C)C[C@H](NC(=O)[C@H](Cc1ccccc1)NC(=O)[C@H](Cc1ccc(O)cc1)NC(=O)CNC(=O)[C@H](CCCCN)NC(=O)[C@H](CO)NC(=O)[C@H](CCC(N)=O)NC(=O)CNC(=O)[C@@H](NC(=O)[C@H](CO)NC(=O)[C@@H]1CCCN1C(=O)[C@H](CO)NC(=O)[C@H](CCC(N)=O)NC(=O)[C@H](Cc1ccc(O)cc1)NC(=O)[C@H](CCC(=O)O)NC(=O)[C@H](C)NC(=O)[C@H](CCCCN)NC(=O)[C@@H](N)Cc1ccccc1)C(C)C)C(=O)N[C@@H](Cc1ccccc1)C(=O)N[C@@H](CCCNC(=N)N)C(=O)N1CCC[C@H]1C(=O)N[C@@H](CCCNC(=N)N)C(=O)N[C@@H](CC(N)=O)C(N)=O` has an EC50 of 0.000501 µM (Neuromedin-U receptor 1 (Mus musculus, UniProt O55040); β-arrestin recruitment; agonist).
The Ki of `CCCCCCCNCCCc1ccc([N+](=O)[O-])cc1` is reported as 3.2 µM (CHRM2; ligand displacement; radioligand).
With `CC(C)[N+](C)(CCC(C(N)=O)(c1ccccc1)c1ccccc1)C(C)C` the IC50 was 0.007 µM (CHRM2; ligand displacement; radioligand).
`CCCCCCCCCCCCNCCCc1ccc([N+](=O)[O-])cc1` gave a Ki of 5.6 µM (CHRM2; ligand displacement; radioligand).
`CC(C)(C)[C@H](NC(=O)C(F)(F)F)C(=O)N1C[C@H]2[C@@H]([C@H]1C(=O)N[C@H](C#N)C[C@@H]1CCNC1=O)C2(C)C` has a Ki of 521 µM (Organic anion transporter 3 (SLC22A8, Homo sapiens, UniProt Q8TCC7); transporter uptake; inhibitor).
